Activity calls are given as the source filed them. No cut-off for these calls is given here.
Tests used:
[1] = Cmax in rat at 30 mg/kg, po; format: ADME, organism-based; design: dose 30 mg/kg, route oral; details: in vivo
How it was run: (§1)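 Rat oral dose escalation at 10, 30, 55 and 100 mg/kg. Gavage at 5 mL/kg in 40% HPβCD after an overnight fast. Serial tail-vein blood was drawn into heparinized tubes. Plasma was protein-precipitated with acetonitrile and assayed by LC-MS/MS. Cmax and AUC0–12 were derived noncompartmentally; n = 2 at 10 mg/kg.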

[2] = Cmax in rat at 55 mg/kg, po; format: ADME, organism-based; design: dose 55 mg/kg, route oral; details: in vivo; how it was run: as §1
[3] = AUC in Sprague-Dawley rat at 10 mg/kg, po; format: ADME, organism-based; design: dose 10 mg/kg, route oral; details: plasma
How it was run: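 Rat PK. IV via the lateral tail vein, 1 mL/kg in 3% DMSO/30% Solutol/67% PBS, or oral gavage at 5 mL/kg in 40% HPβCD, after an overnight fast. Serial tail-vein blood was taken into heparin over 6 h. Plasma was acetonitrile-precipitated and analysed by LC-MS/MS. Parameters were noncompartmental, n = 3, mean ± SEM.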

[4] = Tmax in SCID mouse at 10 mg/kg, po; format: ADME, organism-based; design: dose 10 mg/kg, route oral; details: in vivo
How it was run: (§2)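 Mouse oral PK: overnight fast, gavage of 100 μL in 100% PEG400; trunk blood from three mice per time point over 6 h; plasma acetonitrile-precipitated and analysed by LCMS/MS, noncompartmental parameters.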

[5] = molecular target: T1, Ribosomal protein S6 kinase alpha-3 (Homo sapiens, UniProt P51812); details: 1 uM
[6] = Half life in CD-1 mouse at 10 mg/kg, po; format: ADME, organism-based; design: dose 10 mg/kg, route oral; details: in vivo
How it was run: (§3)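 Mouse PK. IV via the lateral tail vein in 3% DMSO/30% Solutol/67% PBS, or oral gavage in 100% PEG400, 100 μL dose volume, after an overnight fast. Trunk blood was taken from three mice per time point over 6 h. Plasma was acetonitrile-precipitated and analysed by LC-MS/MS. Parameters were derived noncompartmentally.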

[7] = AUC (0 to 12 hrs) in rat 55 mg/kg, po; format: ADME, organism-based; design: time < 12 hr, dose 55 mg/kg, route oral; details: plasma; how it was run: as §1
NB1643 = assay: Antitumor activity against human NB1643 cells expressing ALK mutant F1174L assessed as growth inhibition administered as po bid; format: functional, organism-based
[8] = Half life in SCID mouse at 10 mg/kg, po; format: ADME, organism-based; design: dose 10 mg/kg, route oral; details: in vivo; how it was run: as §3
[9] = molecular target: T2, Vascular endothelial growth factor receptor 3 (Homo sapiens, UniProt P35916); details: 1 uM
[10] = Tmax in CD-1 mouse at 10 mg/kg, po; format: ADME, organism-based; design: dose 10 mg/kg, route oral; details: in vivo; how it was run: as §2
[11] = Plasma clearance in Beagle dog at 1 mg/kg, iv; format: ADME, organism-based, Canis lupus familiaris; design: dose 1 mg/kg, route intravenous
How it was run: (§4)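 IV PK: rats via lateral tail vein (1 mL/kg; 3% DMSO/30% Solutol/67% PBS), serial tail-vein blood over 6 h. Dogs and monkeys via saphenous vein (0.5 mL/kg in 40% HPβCD), femoral-vein blood over 24 h. Acetonitrile protein precipitation, LCMS/MS; noncompartmental parameters from individual animals, n = 3, mean ± SEM.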

SK-N-AS = assay: Antitumor activity against human SK-N-AS cells expressing wild type ALK assessed as growth inhibition administered as po bid; format: functional, organism-based
[12] = Volume of distribution in cynomolgus monkey at 1 mg/kg, iv; format: ADME, organism-based, Macaca fascicularis; design: dose 1 mg/kg, route intravenous; details: in vivo; how it was run: as §4
[13] = AUC in cynomolgus monkey at 10 mg/kg, po; format: ADME, organism-based, Macaca fascicularis; design: dose 10 mg/kg, route oral; details: plasma
How it was run: (§5)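 Dog and monkey PK. IV 0.5 mL/kg in 40% HPβCD via the saphenous vein. Oral dosing was 1 mL/kg by gavage in dogs and 2 mL/kg by nasogastric tube in monkeys, after an overnight fast. Serial femoral-vein blood was taken into heparin over 24 h. Plasma was acetonitrile-precipitated and analysed by LC-MS/MS. Parameters were noncompartmental, n = 3, mean ± SEM.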

[14] = Drug level in SCID/beige mouse tumor xenografted with human KARPAS299 cells expressing NPM-ALK at 10 mg/kg, po bid after 2 hrs post last dose by LC-MS/MS analysis; format: ADME, organism-based, Neoplasm, KARPAS-299; design: dose 10 mg/kg, route oral; details: read-out: Drug uptake
How it was run: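 Female SCID/beige mice, 6–8 weeks old, implanted sc in the left flank with exponentially growing Karpas-299 cells. At about 600 mm³ tumours, mice were randomized (8–10/group) and given PEG400 vehicle or compound orally b.i.d., 100 μL, for 12 days. Tumour volume (0.5236LW(L+W)/2) and body weight were recorded every 2–3 days; Mann–Whitney test. Plasma and tumour levels were measured by LC-MS/MS 2 h after the final dose, mean ± SEM.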

Mus musculus = assay: Toxicity in SCID mouse xenografted with human KARPAS299 cells expressing NPM-ALK assessed as overt toxicity at 10 to 30 mg/kg, po bid; format: organism-based, KARPAS-299; design: dose 10-30 mg/kg, route oral; details: in vivo
How it was run: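 Female SCID/beige mice (6–8 weeks), Karpas-299 cells implanted sc in left flank; at ~600 mm³ randomized (8–10/group), dosed orally in PEG400, 100 μL, b.i.d. for 12 days. Body weight every 2–3 days; plasma and tumor sampled 2 h after final dose, drug by LCMS/MS; Mann–Whitney rank sum statistics.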

[15] = molecular target: T1, Ribosomal protein S6 kinase alpha-3; assay: Inhibition of human Rsk2
How it was run: (§6)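 Millipore KinaseProfiler activity assays on a 259-kinase panel; kinases inhibited by ≥90% at 1 μM then taken to full IC50 determination.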

[16] = molecular target: T3, Ribosomal protein S6 kinase alpha-2 (Homo sapiens, UniProt Q15349); assay: Inhibition of human Rsk3; how it was run: as §6
[17] = molecular target: T3, Ribosomal protein S6 kinase alpha-2; details: 1 uM
[18] = Cmax in cynomolgus monkey at 10 mg/kg, po; format: ADME, organism-based, Macaca fascicularis; design: dose 10 mg/kg, route oral; details: in vivo; how it was run: as §5
[19] = Drug level in SCID mouse tumor xenografted with human KARPAS299 cells expressing NPM-ALK at 30 mg/kg, po after 24 hrs by LC-MS/MS analysis; format: ADME, organism-based, Neoplasm, KARPAS-299; design: dose 30 mg/kg, route oral; details: read-out: Drug uptake
[20] = Drug level in SCID mouse tumor xenografted with human KARPAS299 cells expressing NPM-ALK at 30 mg/kg, po after 2 hrs by LC-MS/MS analysis; format: ADME, organism-based, Neoplasm, KARPAS-299; design: dose 30 mg/kg, route oral; details: read-out: Drug uptake
[21] = molecular target: Mitogen-activated protein kinase 8 (Homo sapiens, UniProt P45983); assay: Inhibition of human JNK1alpha1; how it was run: as §6
[22] = Plasma clearance in CD-1 mouse at 1 mg/kg, iv; format: ADME, organism-based; design: dose 1 mg/kg, route intravenous
How it was run: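 Mouse IV PK: lateral tail vein dosing, 100 μL in 3% DMSO/30% Solutol/67% PBS; trunk blood from three mice per time point over 6 h. Plasma precipitated with acetonitrile, drug quantified by LCMS/MS against internal standard; noncompartmental analysis.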

[23] = AUC in CD-1 mouse at 10 mg/kg, po; format: ADME, organism-based; design: dose 10 mg/kg, route oral; details: plasma; how it was run: as §3
[24] = Oral bioavailability in Sprague-Dawley rat at 10 mg/kg; format: ADME, organism-based; details: in vivo
How it was run: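 PK: overnight-fasted animals. Rat oral gavage 5 mL/kg in 40% HPβCD, serial tail-vein blood over 6 h. Dog oral gavage 1 mL/kg, monkey nasogastric 2 mL/kg, femoral-vein blood over 24 h. Plasma protein-precipitated with acetonitrile, LCMS/MS with internal standard; noncompartmental analysis, individual animals n = 3, mean ± SEM.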

[25] = molecular target: ALK tyrosine kinase receptor (Homo sapiens, UniProt Q9UM73); assay: Inhibition of human ALK cytoplasmic domain expressed in baculovirus using GST-PLCgamma as substrate preincubated for 15 mins before substrate addition measured after 1 hr by time resolved fluorescence assay
[26] = molecular target: T2, Vascular endothelial growth factor receptor 3; assay: Inhibition of human Flt4; how it was run: as §6

T2 sequence (P35916 whole entry): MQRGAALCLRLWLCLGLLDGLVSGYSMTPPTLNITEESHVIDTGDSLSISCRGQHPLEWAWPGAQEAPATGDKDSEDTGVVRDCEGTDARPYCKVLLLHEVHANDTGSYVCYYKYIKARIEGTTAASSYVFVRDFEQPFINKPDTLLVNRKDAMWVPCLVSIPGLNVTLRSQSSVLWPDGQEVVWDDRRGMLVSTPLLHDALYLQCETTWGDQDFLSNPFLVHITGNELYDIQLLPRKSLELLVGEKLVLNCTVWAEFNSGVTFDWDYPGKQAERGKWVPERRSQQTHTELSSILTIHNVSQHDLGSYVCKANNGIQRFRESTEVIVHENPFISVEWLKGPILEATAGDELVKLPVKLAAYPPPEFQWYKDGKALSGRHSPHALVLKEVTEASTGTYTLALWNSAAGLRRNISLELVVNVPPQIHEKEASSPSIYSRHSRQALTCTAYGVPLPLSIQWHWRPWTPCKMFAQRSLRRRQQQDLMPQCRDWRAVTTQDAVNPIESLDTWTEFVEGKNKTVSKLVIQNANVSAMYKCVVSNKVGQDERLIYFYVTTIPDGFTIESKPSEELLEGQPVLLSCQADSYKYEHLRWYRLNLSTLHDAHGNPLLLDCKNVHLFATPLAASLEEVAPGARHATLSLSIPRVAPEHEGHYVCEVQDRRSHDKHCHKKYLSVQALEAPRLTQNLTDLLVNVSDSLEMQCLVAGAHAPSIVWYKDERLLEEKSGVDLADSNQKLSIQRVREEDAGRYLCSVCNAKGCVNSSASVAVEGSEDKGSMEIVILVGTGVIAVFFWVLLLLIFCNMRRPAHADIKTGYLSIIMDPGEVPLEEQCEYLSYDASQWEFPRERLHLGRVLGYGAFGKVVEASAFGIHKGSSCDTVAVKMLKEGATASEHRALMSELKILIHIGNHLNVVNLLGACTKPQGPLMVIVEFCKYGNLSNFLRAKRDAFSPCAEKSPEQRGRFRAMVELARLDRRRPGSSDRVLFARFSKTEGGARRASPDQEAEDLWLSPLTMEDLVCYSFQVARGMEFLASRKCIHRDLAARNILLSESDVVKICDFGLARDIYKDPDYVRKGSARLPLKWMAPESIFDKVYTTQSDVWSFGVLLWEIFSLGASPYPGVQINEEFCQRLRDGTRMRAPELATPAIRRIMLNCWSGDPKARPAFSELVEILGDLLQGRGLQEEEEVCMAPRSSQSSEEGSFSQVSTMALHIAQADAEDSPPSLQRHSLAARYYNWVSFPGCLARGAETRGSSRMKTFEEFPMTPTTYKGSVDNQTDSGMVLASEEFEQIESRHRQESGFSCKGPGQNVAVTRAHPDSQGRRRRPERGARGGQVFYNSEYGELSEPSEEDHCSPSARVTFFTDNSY
T1 sequence (P51812 whole entry): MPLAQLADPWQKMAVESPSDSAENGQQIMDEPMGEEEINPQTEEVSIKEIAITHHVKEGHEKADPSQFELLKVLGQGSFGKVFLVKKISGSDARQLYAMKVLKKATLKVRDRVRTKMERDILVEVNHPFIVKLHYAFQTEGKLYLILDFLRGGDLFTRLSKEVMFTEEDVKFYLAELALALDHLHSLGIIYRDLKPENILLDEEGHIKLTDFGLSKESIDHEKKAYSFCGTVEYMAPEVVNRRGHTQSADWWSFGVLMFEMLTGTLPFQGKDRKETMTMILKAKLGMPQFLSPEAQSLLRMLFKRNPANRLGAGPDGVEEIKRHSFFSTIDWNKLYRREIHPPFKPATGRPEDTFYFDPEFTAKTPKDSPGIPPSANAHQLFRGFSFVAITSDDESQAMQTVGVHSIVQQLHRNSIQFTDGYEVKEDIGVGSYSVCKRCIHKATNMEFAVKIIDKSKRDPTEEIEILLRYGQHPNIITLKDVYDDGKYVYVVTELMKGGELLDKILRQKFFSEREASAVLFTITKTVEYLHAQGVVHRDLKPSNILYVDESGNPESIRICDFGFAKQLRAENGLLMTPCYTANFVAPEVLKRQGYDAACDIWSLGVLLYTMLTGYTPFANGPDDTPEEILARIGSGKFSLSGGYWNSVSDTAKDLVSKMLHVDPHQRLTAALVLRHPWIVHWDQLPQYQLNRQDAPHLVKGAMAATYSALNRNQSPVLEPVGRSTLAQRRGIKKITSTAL
T3 sequence (Q15349 whole entry): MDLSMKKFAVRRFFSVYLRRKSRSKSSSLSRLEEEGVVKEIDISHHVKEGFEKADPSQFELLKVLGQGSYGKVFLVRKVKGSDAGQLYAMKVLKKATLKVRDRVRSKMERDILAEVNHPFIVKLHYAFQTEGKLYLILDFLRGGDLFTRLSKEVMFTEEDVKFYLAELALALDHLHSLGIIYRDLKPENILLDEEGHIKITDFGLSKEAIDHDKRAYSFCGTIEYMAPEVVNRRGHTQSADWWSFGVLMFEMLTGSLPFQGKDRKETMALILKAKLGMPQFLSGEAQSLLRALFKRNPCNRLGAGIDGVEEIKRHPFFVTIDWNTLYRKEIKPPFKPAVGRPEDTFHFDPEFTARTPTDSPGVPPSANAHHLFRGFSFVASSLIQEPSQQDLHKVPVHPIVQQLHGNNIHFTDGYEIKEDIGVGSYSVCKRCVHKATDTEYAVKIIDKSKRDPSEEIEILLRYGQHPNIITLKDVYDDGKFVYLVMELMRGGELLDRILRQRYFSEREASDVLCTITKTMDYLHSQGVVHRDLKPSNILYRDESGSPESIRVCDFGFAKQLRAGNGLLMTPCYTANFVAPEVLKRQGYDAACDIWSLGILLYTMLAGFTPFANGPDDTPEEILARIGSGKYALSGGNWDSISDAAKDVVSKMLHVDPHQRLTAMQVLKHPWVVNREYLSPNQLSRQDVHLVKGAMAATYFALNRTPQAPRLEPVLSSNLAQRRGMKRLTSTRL
ALK tyrosine kinase receptor, sequence (Q9UM73 whole entry, the tested form may be a part): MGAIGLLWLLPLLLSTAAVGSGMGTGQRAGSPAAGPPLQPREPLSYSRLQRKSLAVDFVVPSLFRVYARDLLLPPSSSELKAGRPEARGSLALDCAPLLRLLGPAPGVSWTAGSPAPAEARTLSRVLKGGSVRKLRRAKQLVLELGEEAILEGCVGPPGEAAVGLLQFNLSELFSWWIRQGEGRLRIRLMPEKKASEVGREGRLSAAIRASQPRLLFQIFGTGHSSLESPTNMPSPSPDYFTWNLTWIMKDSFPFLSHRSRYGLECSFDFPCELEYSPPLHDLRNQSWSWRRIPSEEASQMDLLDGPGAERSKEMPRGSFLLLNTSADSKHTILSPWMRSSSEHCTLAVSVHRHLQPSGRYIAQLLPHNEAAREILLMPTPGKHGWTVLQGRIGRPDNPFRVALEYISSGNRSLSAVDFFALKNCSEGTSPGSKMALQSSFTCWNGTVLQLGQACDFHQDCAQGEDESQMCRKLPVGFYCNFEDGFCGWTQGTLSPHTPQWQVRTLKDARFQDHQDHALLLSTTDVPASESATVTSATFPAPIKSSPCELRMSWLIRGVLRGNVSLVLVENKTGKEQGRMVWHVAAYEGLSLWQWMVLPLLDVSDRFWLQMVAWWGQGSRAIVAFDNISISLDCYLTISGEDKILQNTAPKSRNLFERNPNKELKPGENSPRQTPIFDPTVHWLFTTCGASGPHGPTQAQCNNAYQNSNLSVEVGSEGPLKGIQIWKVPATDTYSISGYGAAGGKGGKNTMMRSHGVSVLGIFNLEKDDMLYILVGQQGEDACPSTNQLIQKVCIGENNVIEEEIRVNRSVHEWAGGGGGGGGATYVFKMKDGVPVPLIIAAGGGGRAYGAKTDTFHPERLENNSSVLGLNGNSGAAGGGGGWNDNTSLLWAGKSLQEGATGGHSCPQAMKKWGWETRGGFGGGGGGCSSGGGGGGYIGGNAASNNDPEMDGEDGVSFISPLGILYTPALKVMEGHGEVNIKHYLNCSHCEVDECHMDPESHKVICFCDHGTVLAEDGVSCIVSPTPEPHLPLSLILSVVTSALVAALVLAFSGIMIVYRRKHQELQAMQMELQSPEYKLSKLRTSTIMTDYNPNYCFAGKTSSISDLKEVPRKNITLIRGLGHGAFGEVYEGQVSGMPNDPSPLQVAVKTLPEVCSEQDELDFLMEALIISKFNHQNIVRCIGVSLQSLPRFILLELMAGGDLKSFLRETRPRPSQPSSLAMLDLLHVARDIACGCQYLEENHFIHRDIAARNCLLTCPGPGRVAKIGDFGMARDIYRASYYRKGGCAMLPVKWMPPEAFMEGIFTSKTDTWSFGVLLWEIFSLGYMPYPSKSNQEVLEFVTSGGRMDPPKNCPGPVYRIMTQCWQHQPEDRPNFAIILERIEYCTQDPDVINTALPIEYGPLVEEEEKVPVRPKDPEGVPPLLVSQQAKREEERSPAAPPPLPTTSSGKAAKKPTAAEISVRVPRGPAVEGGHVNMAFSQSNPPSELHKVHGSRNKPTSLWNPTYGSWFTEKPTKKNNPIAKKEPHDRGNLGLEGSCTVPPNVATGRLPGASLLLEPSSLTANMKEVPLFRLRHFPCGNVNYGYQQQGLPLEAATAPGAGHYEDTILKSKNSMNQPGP
Mitogen-activated protein kinase 8, sequence (P45983 whole entry): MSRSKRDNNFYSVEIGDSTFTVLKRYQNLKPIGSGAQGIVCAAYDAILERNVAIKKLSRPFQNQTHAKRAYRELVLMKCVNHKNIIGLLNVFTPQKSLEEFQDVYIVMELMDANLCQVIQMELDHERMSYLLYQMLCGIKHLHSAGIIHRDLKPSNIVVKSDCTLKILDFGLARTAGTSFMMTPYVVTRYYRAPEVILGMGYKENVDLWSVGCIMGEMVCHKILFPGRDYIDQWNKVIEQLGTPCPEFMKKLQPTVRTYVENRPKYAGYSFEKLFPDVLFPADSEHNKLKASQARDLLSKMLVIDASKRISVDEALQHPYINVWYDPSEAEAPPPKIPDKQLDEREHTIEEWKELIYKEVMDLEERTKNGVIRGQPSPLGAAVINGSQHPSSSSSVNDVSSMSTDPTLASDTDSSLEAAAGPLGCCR

COc1c(Nc2ncc(Cl)c(N[C@H]3[C@@H](C(N)=O)[C@@H]4C=C[C@H]3C4)n2)ccc2c1CC[C@@H](N1CCOCC1)CC2 gave a Cmax [1] of 1010 ng/mL, a Cmax [2] of 2250 ng/mL and an AUC [3] of 4830 ng·h/mL. The Tmax [4] was 1 h, the inhibition [5] was > 90% and the half-life [6] was 2.3 h. For the same compound, the AUC(0-t) at 12 h [7] was 24100 ng·h/mL, the “growth inhibition (GI)” value (NB1643) was “Active” and the half-life [8] was 1.8 h. The inhibition [9] was > 90%, the Tmax [10] was 0.25 h and the clearance [11] was 40 mL/min/kg. The “growth inhibition (GI)” value (SK-N-AS) was “inactive”, the Vd [12] was 2.9 L/kg and the AUC [13] was 954 ng·h/mL. For the same compound, the concentration at 2 h [14] was 686 ng/g, the Activity (Mus musculus) was “Non-toxic” and the IC50 [15] was 13 nM. For the same compound, the IC50 [16] was 7 nM, the inhibition [17] was > 90% and the Cmax [18] was 170 ng/mL. The concentration at 24 h [19] was 100 ng/g, the concentration at 2 h [20] was 2630 ng/g and the IC50 [21] was 112 nM. For the same compound, the clearance [22] was 29 mL/min/kg, the AUC [23] was 2990 ng·h/mL and the bioavailability [24] was 50%. The IC50 [25] was 1.9 nM and the IC50 [26] was 48 nM.
